RanGTP-Impb inh: inhibitors of RanGTP-importin-beta interaction, primary screen, biochemical, FRET, CFP-Ran, YFP-importin-beta, homogeneous | cell-free CFP-Ran/YFP-importin-beta FRET ratio | inhibition, % (test concentration not listed) | actives 1.1% (n = 300,000);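 active = more than half of the replicate wells show a fall in the fluorescence ratio signal beyond about 16%, limit read from the data, passing the limit was not always enough; inconclusive = exactly half of the replicate wells pass the set limit; inactive = fewer than half of replicates pass the limit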
Runt-SMMHC FRET: inhibitors of RUNX1 Runt–CBFb-SMMHC binding, primary screen, biochemical, FRET, Cerulean-Runt, Venus-CBFb-SMMHC, uHTS | Cerulean-Runt/Venus-CBFb-SMMHC FRET ratio 530/480, 1 h | actives 0.74% (n = 220,000) | inhibition, % at 20 µM;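 active = mean inhibition across duplicate retests at 20 µM reaching about 50%, limit read from the data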;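 also: inhibitors lower the FRET ratio by blocking Runt binding to CBFb-SMMHC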
14-3-3 Bad PPI: inhibitors of 14-3-3 zeta/Bad binding, primary screen, biochemical, TR-FRET, bovine 14-3-3 zeta | 14-3-3 protein zeta/delta (Bos taurus), P63103 | TR-FRET 14-3-3zeta/Dy647-pBad peptide displacement, 1 h | inhibition, % at 21.7 µM | actives 0.71% (n = 220,000);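 active = inhibition above about 70%, limit read from the data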
Target sequence (P63103 whole entry, looked up): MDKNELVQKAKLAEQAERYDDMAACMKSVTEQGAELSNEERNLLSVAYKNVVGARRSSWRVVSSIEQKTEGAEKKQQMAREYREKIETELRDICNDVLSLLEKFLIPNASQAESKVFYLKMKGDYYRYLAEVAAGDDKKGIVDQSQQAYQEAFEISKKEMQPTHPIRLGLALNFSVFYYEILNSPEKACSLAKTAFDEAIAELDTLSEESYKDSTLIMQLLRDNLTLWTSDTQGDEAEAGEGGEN
Hck Nef HTS: inhibitors of Nef-activated human Hck kinase, primary screen, biochemical, Z-Lyte FRET, 384-well, Hck-YEEI; Tyrosine-protein kinase HCK (Homo sapiens), P08631; Recombinant Hck-YEEI plus Nef, Z-Lyte FRET kinase assay; inhibition, % at 20 µM; actives 0.68% (n = 220,000);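 active = Hck-Nef kinase inhibition above about 50%, limit read from the data; inactive = inhibition below that limit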
Target sequence (P08631 whole entry, looked up): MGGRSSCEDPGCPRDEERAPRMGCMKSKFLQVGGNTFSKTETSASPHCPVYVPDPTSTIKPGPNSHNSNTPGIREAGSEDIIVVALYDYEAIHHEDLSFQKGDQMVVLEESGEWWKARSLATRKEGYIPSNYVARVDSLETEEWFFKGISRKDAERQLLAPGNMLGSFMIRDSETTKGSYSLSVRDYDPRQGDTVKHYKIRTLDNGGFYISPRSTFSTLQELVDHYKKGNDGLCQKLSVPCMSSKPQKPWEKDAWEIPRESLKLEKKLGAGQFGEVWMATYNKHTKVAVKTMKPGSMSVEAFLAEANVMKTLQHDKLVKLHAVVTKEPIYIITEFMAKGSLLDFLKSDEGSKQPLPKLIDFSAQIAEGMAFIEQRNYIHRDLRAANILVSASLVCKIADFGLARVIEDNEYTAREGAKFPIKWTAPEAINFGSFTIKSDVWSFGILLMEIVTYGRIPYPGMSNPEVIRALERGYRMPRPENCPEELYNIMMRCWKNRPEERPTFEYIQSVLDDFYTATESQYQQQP
Runt-CBFb FRET: inhibitors of RUNX1 Runt–CBFb binding, primary screen, biochemical, FRET, Cerulean-Runt, Venus-CBFb, uHTS; Runt-related transcription factor 1 (Homo sapiens) + Core-binding factor subunit beta …; Cerulean-Runt/Venus-CBFb FRET ratio 530/480, 1 h; inhibition, % at 20 µM; actives 0.46% (n = 220,000); AID 1496, 2009;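 active = inhibition over about 50% at 20 µM in the single-dose screen, limit read from the data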
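Assay system: Cerulean-tagged RUNX1 Runt domain (FRET donor) fusion protein / Amount: 100 nM each of Venus-CBFb and Cerulean-Runt domain / Medium: Tris buffer pH 7.5 with salts and BSA / Also added: Venus-CBFb 100 nM / Schedule: 1 h complex formation plus 1 h compound treatment, room temperature / Signal: FRET fluorescence / Read-out: loss of energy transfer signal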
TbHK1 inh: Trypanosoma brucei hexokinase 1 inhibitors, primary screen, biochemical, G6PDH-coupled NADH absorbance, MLSCN library. recombinant TbHK1, G6PDH-coupled NADH A340. inhibition, % at 10 µM. actives 0.11% (n = 220,000);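 active = inhibition of 50% or more in the single-dose primary screen; inactive = inhibition below 50%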
G6PDH counter: Leuconostoc G6PDH inhibition, confirmation, counter-screen for TbHK1 inhibitor project, biochemical, DPI cherry-picked compounds, single concentration; actives 7% (n = 210); purified G6PDH, NADH absorbance, 1 h; shares compounds with TbHK1 inh; inhibition, % at 10 µM;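 active = at least 50% inhibition in the glucose-6-phosphate dehydrogenase coupled counterscreen; inconclusive = no clear call, values can overlap the other calls; inactive = inhibition below 50%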
TbHK1 rescreen: TbHK1 inhibitor retest, confirmation, biochemical, DPI cherry-picked primary actives; shares compounds with TbHK1 inh; recombinant TbHK1, G6PDH-coupled NADH A340 absorbance; inhibition, % at 10 µM; actives 10% (n = 210); AID 2560, 2010;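 active = inhibition of at least 50% in both of the two screening runs; inconclusive = at least 50% in one run, below 50% in the other; inactive = inhibition below 50% in both runs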
Each line names hits and unclear results; the compound was inactive in the other large screens (follow-up assays come after a bar, where shown); ! = not active in a repeat. Rows were chosen to be rich in hits. Some 2.2% of all compounds tested hit in one or more screens of this group.

O=C(CSc1ncnc2ccccc12)NCc1ccco1	none
CC(=O)/C=C(/C)NC(Cc1c[nH]c2ccccc12)C(=O)O (stereo not given)	TbHK1 inh 51! | G6PDH counter inactive | TbHK1 rescreen inactive
CN(C(=O)COC(=O)c1ccccc1OCc1ccc(Cl)cc1)c1c(N)n(Cc2ccccc2)c(=O)[nH]c1=O	none (no result: Runt-SMMHC FRET, 14-3-3 Bad PPI, Hck Nef HTS, Runt-CBFb FRET, TbHK1 inh)
Cc1c(NC(=O)CC(=O)Nc2c(C)n(C)n(-c3ccccc3)c2=O)c(=O)n(-c2ccccc2)n1C	TbHK1 inh 74 | G6PDH counter inactive | TbHK1 rescreen inactive
COC(=O)c1[nH]c(=O)c2ccccc2c1OCc1ccccc1	TbHK1 inh 54 | G6PDH counter inactive | TbHK1 rescreen inactive
COC(=O)c1sc2nc(C)cc(C)c2c1N	none
O=C(/C=C/c1cc[n+](CC(=O)c2ccc3cccc4c3c2CC4)cc1)c1ccc2cccc3c2c1CC3	14-3-3 Bad PPI 94, Hck Nef HTS 69, TbHK1 inh 75 | G6PDH counter 100 | TbHK1 rescreen inactive
COc1ccccc1C1CCN(C(=O)c2cccs2)CC1	TbHK1 inh 50 | G6PDH counter inactive | TbHK1 rescreen inactive
Cn1nc(-c2ccccn2)nc2c(=O)n(C)c(=O)nc1-2	TbHK1 inh 70 | G6PDH counter inconclusive | TbHK1 rescreen inactive
CN(C)c1ccc(C(=S)N2CCOCC2)cc1	TbHK1 inh 69 (no result: RanGTP-Impb inh) | G6PDH counter inactive | TbHK1 rescreen inactive
Cc1cc(NC(=O)COC(=O)CCCOc2ccc(Cl)cc2C)no1	TbHK1 inh 55 | G6PDH counter inactive | TbHK1 rescreen inactive
CC(C)(C)OC(=O)NCC(=O)NCC(=O)OCc1ccccc1	TbHK1 inh 53 | G6PDH counter inactive | TbHK1 rescreen inactive
COc1cccc(C(=O)Nc2cc(C(=O)NCCc3ccccc3)ccc2Cl)c1	none
COc1ccccc1-c1nnn(CC#N)n1	TbHK1 inh 52 | G6PDH counter inactive | TbHK1 rescreen inactive
COC(=O)c1sc2nc(C)nc(SCC(=O)N3CCC(C(=O)O)CC3)c2c1C	none
COc1ccc(-n2nc(C(=O)NCC(=O)NCC3CCCO3)c3ccccc3c2=O)c(OC)c1 (stereo not given)	RanGTP-Impb inh inconclusive
CC(O)c1nc2ccc(Cc3ccc4nc(C(C)O)[nH]c4c3)cc2[nH]1 (stereo not given)	TbHK1 inh 55 | G6PDH counter inactive | TbHK1 rescreen inactive
O=C(Nc1ccc2cn[nH]c2c1)c1c(Cl)cccc1Cl	none
CC(=O)c1cccc(NS(=O)(=O)c2ccc(-c3cc(C)no3)s2)c1	none (no result: Runt-SMMHC FRET, 14-3-3 Bad PPI, Hck Nef HTS, Runt-CBFb FRET, TbHK1 inh)
CC(C)CNC(=O)NC1C(NC(=O)NCC(C)C)N(C)C(=O)N1C (stereo not given)	TbHK1 inh 57 | G6PDH counter inactive | TbHK1 rescreen inactive
CCCCCCOC(=O)C(C#N)c1nc2ccccc2nc1N1CCN(CC)CC1 (stereo not given)	none
COc1cc(OC)c(/C=N/NC(=O)c2ccncc2)c(OC)c1	none (no result: Runt-SMMHC FRET, 14-3-3 Bad PPI, Hck Nef HTS, Runt-CBFb FRET, TbHK1 inh)
CCSc1cnc(-c2ccccc2)n1CC	none
O=S1(=O)N=C(N2CCOCC2)c2ccccc21	TbHK1 inh 57 | G6PDH counter inactive | TbHK1 rescreen inactive
CC(=O)c1ccc(NC(=O)C2CC(c3ccc(F)cc3)=NO2)cc1 (stereo not given)	TbHK1 inh 52 | G6PDH counter inactive | TbHK1 rescreen inactive
Nc1ccc(-c2nc3ncccc3o2)cc1	none (no result: Runt-SMMHC FRET, 14-3-3 Bad PPI, Hck Nef HTS, Runt-CBFb FRET, TbHK1 inh)
Cc1nn(Cc2ccc(C(=O)NC(C)(C)C)o2)c(C)c1Br	TbHK1 inh 50 | G6PDH counter inactive | TbHK1 rescreen inactive
O=c1c2ccccc2sn1-c1ccccc1	Runt-SMMHC FRET 57, Hck Nef HTS 96, TbHK1 inh 81 | G6PDH counter inactive | TbHK1 rescreen 84
COc1ccc(NC2=NC3(CCCCC3)N=C(N)N2)cc1	RanGTP-Impb inh inconclusive, TbHK1 inh 62 | G6PDH counter inactive | TbHK1 rescreen inactive
COc1ccc(Br)cc1CNC(=O)CCNC(=O)Cn1ccc2ccccc2c1=O	none
O=C1CN(C(=O)C2CCC(=O)N(CCc3ccc(Cl)cc3)C2)CCN1 (stereo not given)	none (no result: Runt-SMMHC FRET, 14-3-3 Bad PPI, Hck Nef HTS, Runt-CBFb FRET, TbHK1 inh)
CC(=O)c1ccc(NC(=S)N2C(C)CCCC2C)cc1 (stereo not given)	none
COC(=O)C1=C(NC(=O)c2ccc(Br)cc2)CCS1	none
Cc1cc(NC(=O)CN(C)CCOc2ccccc2)ccc1Br	none
COC(=O)C1=C(NC(=O)c2ccc(C)c(C)c2)CCS1	TbHK1 inh 57 | G6PDH counter inactive | TbHK1 rescreen inactive
Nc1nnnn1CC(=O)N/N=C/c1cc([N+](=O)[O-])ccc1Cl	none
Cc1cc(NC(=O)C2CC2)n(-c2nc3ccccc3s2)n1	none
CCCCCCn1c(SCC(=O)Nc2cc(C)on2)nc2ccccc2c1=O	none
Nc1nonc1-c1nc2ccccc2n1CC(=O)N/N=C\c1ccc(-c2ccc(Cl)cc2)o1	TbHK1 inh 52 | G6PDH counter 108 | TbHK1 rescreen inactive
O=C(COc1ccc(Br)cc1)NNC(=S)NC(=O)c1ccccc1[N+](=O)[O-]	TbHK1 inh 61 | G6PDH counter inactive | TbHK1 rescreen inactive
CCn1c(/C=C/c2c[nH]c3ccccc23)nc2ccccc2c1=O	none
COc1ccc(CNC(=O)C2CCN(C(=O)[C@@H](CC(C)C)NC(=O)OC(C)(C)C)CC2)cc1	TbHK1 inh 56 | G6PDH counter inactive | TbHK1 rescreen inactive
COc1ccc(CCNC(=O)C2CCCCC2C(=O)O)cc1OC (stereo not given)	TbHK1 inh 59 (no result: RanGTP-Impb inh) | G6PDH counter inactive | TbHK1 rescreen inactive
COc1ccc2cc(C#N)c(N3CCOCC3)nc2c1	none (no result: Runt-SMMHC FRET, 14-3-3 Bad PPI, Hck Nef HTS, Runt-CBFb FRET, TbHK1 inh)

Screening data: PubChem BioAssay, several laboratories
